Source: paper PMC12818350 (Nature Biotechnology, 2025)
Non-standard residues stand in square brackets, D forms with d. No end group written: not given here.

Columns and labels:
HEK239 cells = assay: Human cell toxicity assay; type: cell-based; conditions: MTT, 48 h, 32 and 3.2 µg ml−1, duplicate wells; three biologically independent replicates
In short: (§1)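 Cells grown in DMEM with 10% FBS, penicillin–streptomycin, glutamine and nonessential amino acids, and seeded in exponential phase at 5,000 per well, 37 °C, 5% CO2. Compound added from a DMSO stock in phenol red-free DMEM (final DMSO 0.5% or 0.05%). Vehicle sets 100% viability; camptothecin 40 µg ml−1 sets 0%. MTT added for 4 h, solubilized overnight, A570 read, normalized to percentage survival.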

S. aureus ClpX = S. aureus ClpX (Staphylococcus aureus, UniProt Q2FXQ7); assay: Isothermal titration calorimetry; type: binding; conditions: 25 °C, ~30 μM His-ClpX, ~300 μM ligand
S. aureus SH1000 [1] = assay: Mutant isolation by direct plating; type: cell-based, Staphylococcus aureus; conditions: 8× MIC, ~1 × 10^7 cells per ml, LB, 30 °C, overnight
HeLa cells = assay: Human cell toxicity assay; type: cell-based; conditions: MTT, 48 h, 32 and 3.2 µg ml−1, duplicate wells; three biologically independent replicates
In short: as §1

S. aureus SH1000 [2] = assay: MIC assay; type: cell-based, Staphylococcus aureus

Sequence of S. aureus ClpX (Q2FXQ7 whole entry): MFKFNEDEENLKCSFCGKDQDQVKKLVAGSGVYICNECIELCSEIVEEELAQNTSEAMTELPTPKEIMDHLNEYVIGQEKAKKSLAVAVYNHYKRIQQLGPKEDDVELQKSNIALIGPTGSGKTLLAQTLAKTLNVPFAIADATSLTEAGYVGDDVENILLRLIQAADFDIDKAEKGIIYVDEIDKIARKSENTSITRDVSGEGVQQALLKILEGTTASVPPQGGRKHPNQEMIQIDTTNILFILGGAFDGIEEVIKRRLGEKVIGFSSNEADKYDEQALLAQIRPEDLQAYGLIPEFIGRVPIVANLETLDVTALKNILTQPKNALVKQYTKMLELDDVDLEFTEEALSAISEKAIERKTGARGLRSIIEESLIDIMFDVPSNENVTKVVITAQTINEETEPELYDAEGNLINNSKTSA

“[dT]PFYL (also: lariat or depsi (positions not given here)) [synBNP 27, trigintamicin]” was tested, and the “human cell toxicity (in words)” value (HEK239 cells) was “human cell cytotoxicity”, the “binding to ClpX by ITC (in words)” value (S. aureus ClpX) was “bound ClpX” and the “resistant mutants by direct plating” value (S. aureus SH1000 [1]) was “generated resistant mutants”. For the same substance, the “human cell toxicity (in words)” value (HeLa cells) was “human cell cytotoxicity”, the “antibiotic activity after shifting the assay conditions to 37 °C (in words)” value (S. aureus SH1000 [2]; S. aureus, 37 °C instead of 30 °C) was “abolished” and the “antibiotic activity against S. aureus (in words)” value (S. aureus SH1000 [2]; resolved trigintamicin isomers after resynthesis, 30 °C) was “showing antibiotic activity”.
